Experiment [1] relates to Mus musculus. Put plainly: % EMT-6 tumor regression response induced in BALB/c mice after ZnPc and Photofrin-mediated photodynamic therapy (PDT) at a concentration of 1 uM/kg. In kind it is functional. In a few lines: (§1)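 In male BALB/c mice (18–22 g), intradermal EMT-6 tumors on each hind thigh were grown 6–8 days to 3–5-mm diameter. Mice then received 1 or 2 μmol kg⁻¹ dye i.v. in Cremophor emulsion, with red-light exposure 24 h later. Scored as percent of animals showing complete tumor regression 3 weeks after PDT.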

Experiment [2] concerns Mus musculus. Put plainly: % EMT-6 tumor regression response induced in BALB/c mice after ZnPc and Photofrin-mediated photodynamic therapy (PDT) at a concentration of 2 umol/kg. In kind it is functional. A digest of the protocol: as §1
For experiment [3], the system named is EMT6. Briefly: Drug dose required to kill 90% of cells(EMT-6 mammary tumor cell line) after 24 hr incubation with a fixed fluence of 2.4 J cm-2. In kind it is functional, Mus musculus. In a few lines: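 EMT-6 mouse mammary tumour cells were grown in Waymouth's medium with 15% FBS. They were seeded at 15 × 10³ per well overnight, then given dye (Cremophor emulsion diluted in Waymouth 1% FBS) for 1 or 24 h at 37 °C. Cells were rinsed and refed, then exposed to red light (λ > 590 nm, 10 mW cm⁻²) to 2.4 J cm⁻². MTT was read at 595 nm the next day. Dye-free cells set 100% survival.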

Experiment [4] deals with Mus musculus. Briefly: % EMT-6 tumor edema response induced in BALB/c mice after ZnPc and Photofrin-mediated photodynamic therapy (PDT) at a concentration of 1 umol/kg; Important. The settings on record: tested as the Zn salt or complex. Format: functional, organism-based. In a few lines: (§2)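 Male BALB/c mice (18–22 g), shaved and depilated, bore EMT-6 tumors from intradermal injection of 2 × 10⁵ cells into each hind thigh. At 6–8 days (tumors 3–5-mm diameter, 2–3-mm thick), dye was given i.v. as a Cremophor emulsion (0.2 mL/20 g) at 1 or 2 μmol kg⁻¹. Red light followed 24 h later. Edema was scored 24 h after PDT as light (+), medium (++), important (+++) or extensive (++++).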

In experiment [5] the test system is EMT6. Briefly: Light dose required to kill 90% of cells(EMT-6 mammary tumor cell line) after 1 hr incubation with 1 uM concentration. Format: functional, Mus musculus. In a few lines: (§3)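 EMT-6 cells were seeded at 15 × 10³ per well and incubated 1 or 24 h at 37 °C with 1 μM dye from Cremophor emulsion in Waymouth 1% FBS. They were rinsed, refed with 15% FBS, and given red light (10 mW cm⁻²) over 0.1–20 J cm⁻². After overnight incubation, viability was read by MTT (595 nm). LD₉₀ was extrapolated from survival curves, with eightfold replicates per light dose and at least three experiments.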

Experiment [6] deals with Mus musculus. Put plainly: % EMT-6 tumor edema response induced in BALB/c mice after ZnPc and Photofrin-mediated photodynamic therapy (PDT) at a concentration of 2 umol/kg; Important. In kind it is functional, organism-based. The following applies: tested as the Zn salt or complex. In a few lines: as §2
Experiment [7] has as its system EMT6. Briefly: Light dose required to kill 90% of cells(EMT-6 mammary tumor cell line) after 24 hr incubation with 1 uM concentration. In kind it is functional, Mus musculus. A digest of the protocol:
as §3

In experiment [8] the test system is Mus musculus. Put plainly: % EMT-6 tumor necrosis response induced in BALB/c mice after ZnPc and Photofrin-mediated photodynamic therapy (PDT) at a concentration of 1 uM/kg. Format: functional.
The species named for experiment [9] is Mus musculus. The settings on record: BALB/c, 2 umol/kg.
Experiment [10] concerns EMT6. The following applies: Mus musculus.
Experiment [11] has as its system Mus musculus. Briefly: % EMT-6 tumor edema response induced in BALB/c mice after ZnPc and Photofrin-mediated photodynamic therapy (PDT) at a concentration of 10 uM/kg. In kind it is functional, organism-based. The following applies: tested as the Zn salt or complex.
The subject of experiment [12] is V-79 (Cricetulus griseus). Briefly: Drug dose required to kill 90% of cells after 1 hr incubation with a fixed fluence of 2.4 J cm-2. (assay with Chinese hamster V-79 fibroblasts).
In experiment [13] the test system is Mus musculus. Briefly: % EMT-6 tumor regression response induced in BALB/c mice after ZnPc and Photofrin-mediated photodynamic therapy (PDT) at a concentration of 10 uM/kg. In kind it is functional.
In experiment [14] the test system is Mus musculus. Put plainly: % EMT-6 tumor necrosis response induced in BALB/c mice after ZnPc and Photofrin-mediated photodynamic therapy (PDT) at a concentration of 10 uM/kg. The following applies: tested as the Zn salt or complex. In kind it is functional, organism-based.
Experiment [15] concerns Mus musculus. Put plainly: % EMT-6 tumor edema response induced in BALB/c mice after ZnPc and Photofrin-mediated photodynamic therapy (PDT) at a concentration of 1 umol/kg; Extensive. In kind it is functional, organism-based. The following applies: tested as the Zn salt or complex. In a few lines: as §2
The subject of experiment [16] is Mus musculus. Put plainly: % EMT-6 tumor edema response induced in BALB/c mice after ZnPc and Photofrin-mediated photodynamic therapy (PDT) at a concentration of 2 umol/kg; Extensive. Format: functional, organism-based. The settings on record: tested as the Zn salt or complex. In a few lines:
as §2

Experiment [17] concerns Mus musculus. Put plainly: % EMT-6 tumor edema response induced in BALB/c mice after ZnPc and Photofrin-mediated photodynamic therapy (PDT) at a concentration of 1 umol/kg; Light. In kind it is functional, organism-based. The following applies: tested as the Zn salt or complex. In a few lines: as §2
Setting [18] is: Mus musculus, tested as the Zn salt or complex.

Active and inactive are the calls of the source. No cut-off for these calls is given here.

As for `Oc1cc2c(cc1O)-c1nc-2nc2[n-]c(nc3nc(nc4[n-]c(n1)c1ccccc41)-c1ccccc1-3)c1ccccc21.[Zn+2]`, the Tumor response in [1] is given as 25%; in [2], 0%; in [4], “Important”; in experiment [6], “Important”; in experiment [8], 62%. Moreover, the LC90 in [3] came to 300 nM. Further, the LD90 is on record as 2.4 J cm**-2 in experiment [5] and 0.25 J cm**-2 in [7].
For `[Zn+2].c1ccc2c(c1)-c1nc-2nc2[n-]c(nc3nc(nc4[n-]c(n1)c1ccccc41)-c1ccccc1-3)c1ccccc21` [(PHTHALOCYANINATO)ZINC(II)], the Tumor response entry in experiment [9] is “inactive”. Also, the Tumor response in experiment [2] came out at 100%. The LC90 result in experiment [3] (setting [18]) and in experiment [10] was “inactive” in each case. In [5], this compound yielded an LD90 of 0.14 J cm**-2. For the same compound, the LD90 entry in experiment [7] (setting [18]) was “inactive”.
In the case of `Oc1ccc2c(c1)-c1nc-2nc2[n-]c(nc3nc(nc4[n-]c(n1)c1ccc(O)cc41)-c1ccc(O)cc1-3)c1ccc(O)cc21.[Zn+2]`, in experiment [3] (setting [18]), the LC90 result was “inactive”. Further, the result in experiment [11] was inactive. Besides, the LC90 in experiment [12] is >100000 nM. For the same compound, the LD90 entry in experiment [5] (setting [18]) and in experiment [7] (setting [18]) was “inactive” in each case. In experiment [13], this compound registered a Tumor response of 0%. Besides, the Tumor response entry in experiment [14] is “inactive”.
As to `Oc1ccc2c(c1)-c1nc-2nc2[n-]c(nc3nc(nc4[n-]c(n1)c1ccccc41)-c1ccc(O)cc1-3)c1ccc(O)cc21.[Zn+2]`, in experiment [3], the LC90 amounted to 800 nM. Besides, the LD90 is reported as 19 J cm**-2 in [5] and 0.48 J cm**-2 in [7].
With `Oc1ccc2c(c1)-c1nc-2nc2[n-]c(nc3nc(nc4[n-]c(n1)c1ccccc41)-c1ccccc1-3)c1ccccc21.[Zn+2]`, the Tumor response was 12% in experiment [1]; 25% in experiment [2]; “Extensive” in experiment [15]; “Extensive” in experiment [16]; 100% in experiment [8]. The same compound returned an LC90 in experiment [3] of 120 nM. Besides, the LD90 in [5] turned out to be 0.4 J cm**-2; in [7], 0.15 J cm**-2.
As to `Oc1ccc2c(c1)-c1nc-2nc2[n-]c(nc3nc(nc4[n-]c(n1)c1ccccc41)-c1ccccc1-3)c1ccc(O)cc21.[Zn+2]`, the Tumor response result is reported as “Light” in experiment [17], 0% in experiment [1], 75% in [2] and 0% in [8]. The same compound registered an LC90 in [3] of 580 nM. In addition, the results for the LD90 in [5] and in [7] were 7.5 J cm**-2 and 0.4 J cm**-2, respectively.

The values are drawn from ChEMBL document CHEMBL1131227, “Hydroxyphthalocyanines as potential photodynamic agents for cancer therapy” (1998).
